This is an account of results in ChEMBL document CHEMBL1146113, “Synthesis and SAR of heteroaryl-phenyl-substituted pyrazole derivatives as highly selective and potent canine COX-2 inhibitors” (Bioorg Med Chem Lett, 2006).

Some results are limits rather than exact numbers.

Data set [1] deals with T1, Prostaglandin G/H synthase 1 (Canis lupus familiaris, UniProt Q8HZR1).
T1 sequence (Q8HZR1 whole entry): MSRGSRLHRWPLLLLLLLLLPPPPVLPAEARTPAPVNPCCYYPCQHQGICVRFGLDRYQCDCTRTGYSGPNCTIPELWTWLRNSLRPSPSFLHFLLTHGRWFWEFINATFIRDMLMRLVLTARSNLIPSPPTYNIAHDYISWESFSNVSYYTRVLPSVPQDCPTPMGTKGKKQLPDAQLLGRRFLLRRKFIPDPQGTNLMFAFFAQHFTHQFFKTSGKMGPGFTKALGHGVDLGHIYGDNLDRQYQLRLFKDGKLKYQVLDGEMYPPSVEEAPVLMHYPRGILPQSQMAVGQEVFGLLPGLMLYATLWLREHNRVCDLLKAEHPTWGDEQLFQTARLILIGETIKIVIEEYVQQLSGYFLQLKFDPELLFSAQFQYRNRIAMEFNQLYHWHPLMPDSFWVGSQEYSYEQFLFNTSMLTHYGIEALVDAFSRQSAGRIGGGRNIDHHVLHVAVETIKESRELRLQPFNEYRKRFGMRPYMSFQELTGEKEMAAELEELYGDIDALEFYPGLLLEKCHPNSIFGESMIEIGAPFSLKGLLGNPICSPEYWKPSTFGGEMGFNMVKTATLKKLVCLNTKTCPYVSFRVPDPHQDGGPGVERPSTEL
Briefly: Inhibition of COX1 in canine whole blood. A digest of the protocol: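 Canine whole blood incubated with drug for 1 h at 37 °C, with drug-free samples as maximum TXB2 controls. EDTA (0.3% final) then added and serum collected and frozen. COX-1 activity read as TXB2 production by EIA, with samples diluted 1/10,000.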

The target of a further data set is T2, Cyclooxygenase-2 (Canis lupus familiaris, UniProt Q8SPQ9).
T2 sequence (Q8SPQ9 whole entry): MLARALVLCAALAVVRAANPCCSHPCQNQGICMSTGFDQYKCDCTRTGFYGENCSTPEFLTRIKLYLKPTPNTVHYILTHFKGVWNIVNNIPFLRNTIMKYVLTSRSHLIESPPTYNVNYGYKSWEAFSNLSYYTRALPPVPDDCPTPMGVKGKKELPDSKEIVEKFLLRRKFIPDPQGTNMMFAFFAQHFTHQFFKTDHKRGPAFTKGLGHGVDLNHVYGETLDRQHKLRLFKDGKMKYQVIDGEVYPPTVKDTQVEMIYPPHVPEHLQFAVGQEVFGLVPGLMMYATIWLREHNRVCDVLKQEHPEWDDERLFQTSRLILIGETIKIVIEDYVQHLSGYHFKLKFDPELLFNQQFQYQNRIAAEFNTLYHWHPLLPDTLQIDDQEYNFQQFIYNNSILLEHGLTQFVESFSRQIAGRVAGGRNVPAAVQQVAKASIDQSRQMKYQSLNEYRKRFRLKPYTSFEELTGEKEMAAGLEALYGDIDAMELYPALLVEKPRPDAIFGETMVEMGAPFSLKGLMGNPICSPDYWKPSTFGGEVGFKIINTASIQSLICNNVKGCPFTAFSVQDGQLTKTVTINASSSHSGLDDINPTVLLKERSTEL
Briefly: Inhibition of COX2 in canine whole blood. It counts as tissue-based. A digest of the protocol: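 Heparinized canine whole blood incubated overnight at 37 °C with drug plus LPS to stimulate PGE2. LPS-only controls gave maximum PGE2 and vehicle-only controls gave background. EDTA (0.3% final) then added and plasma collected and frozen. PGE2 measured by EIA, with samples diluted 1/1000.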

The species named for another data set is Canis lupus familiaris. Briefly: Selectivity for COX2 over COX1.
A short description of data set [2]: Oral bioavailability in dog. Type of data set: ADME, organism-based, Canis lupus familiaris. Particulars: in vivo.
Data set [3] in a line: Half life in dog. It counts as ADME, organism-based, Canis lupus familiaris. Particulars: in vivo.

Regarding `CS(=O)(=O)c1ccc(-n2nc(C(F)(F)F)cc2-c2ccc(-c3cscn3)cc2F)nc1`, the IC50 (usually the concentration that inhibits the measured activity by half) amounted to 22.7 µM in data set [1] and 0.29 µM against Cyclooxygenase-2. For the same compound, the Ratio IC50 in the data set filed under Canis lupus familiaris was determined as 78.
The corresponding values for `CS(=O)(=O)c1ccc(-n2nc(C(F)(F)F)cc2-c2ccc(-c3nccs3)cc2)nc1` are 50 µM, 0.21 µM and 238.
Regarding `Cc1scnc1-c1ccc(-c2cc(C(F)(F)F)nn2-c2ccc(S(C)(=O)=O)cn2)cc1`, the IC50 against Cyclooxygenase-2 is more than 0.5 µM.
`CS(=O)(=O)c1ccc(-n2nc(C(F)F)cc2-c2ccc(-c3ccco3)cc2)nc1`: the half-maximal inhibitory concentration (IC50) in data set [1] amounted to 12 µM; against Cyclooxygenase-2, 0.13 µM. For the same compound, the Ratio IC50 in the data set listed under Canis lupus familiaris was determined as 92.
In the same order, the values of `CS(=O)(=O)c1ccc(-n2nc(C(F)(F)F)cc2-c2ccc(-c3ccco3)cc2)nc1` are 18.2 µM, 0.02 µM and 759.
The corresponding values for `Cc1cc(-c2cc(C(F)F)nn2-c2ccc(S(C)(=O)=O)cn2)ccc1-c1cscn1` are 3.8 µM, 0.019 µM and 200.
The corresponding values for `CS(=O)(=O)c1ccc(-n2nc(C(F)(F)F)cc2-c2ccc(-c3ccco3)c(F)c2)nc1` are 27.9 µM, 0.05 µM and 558.
On to `CS(=O)(=O)c1ccc(-n2nc(C(F)(F)F)cc2-c2ccc(-c3cscn3)c(Cl)c2)nc1`, for which the IC50 in data set [1] is 16 µM; against Cyclooxygenase-2 it was less than 0.05 µM. Moreover, in the data set listed under Canis lupus familiaris, the Ratio IC50 was more than 320.
As for `CS(=O)(=O)c1ccc(-n2nc(C(F)(F)F)cc2-c2cccc(-c3cscn3)c2)nc1`, the concentration for half-maximal inhibition (IC50) against Cyclooxygenase-2 was more than 0.5 µM.
Turning to `CS(=O)(=O)c1ccc(-n2nc(C(F)F)cc2-c2ccc(-c3ccco3)c(F)c2)nc1`, the IC50 in data set [1] is 5 µM; on Cyclooxygenase-2, 0.06 µM. The Ratio IC50 in the data set filed under Canis lupus familiaris amounted to 83.
As for `CS(=O)(=O)c1ccc(-n2nc(C(F)(F)F)cc2-c2ccc(-c3ccco3)c(Cl)c2)nc1`, the 50% inhibitory concentration (IC50) in data set [1] was more than 50 µM; against Cyclooxygenase-2 it was 0.012 µM. Also, in the data set filed under Canis lupus familiaris, the Ratio IC50 is more than 4170. Besides, in data set [2], the bioavailability – broadly, dose-corrected exposure relative to a reference, in per cent – came to 34%. Besides, the half-life (as a rule, the time in which the quantity being followed falls by half) in data set [3] is 16.4 h.
`Cc1cc(-c2cc(C(F)(F)F)nn2-c2ccc(S(C)(=O)=O)cn2)ccc1-c1cocn1`: the IC50 in data set [1] was determined as 12.7 µM; against Cyclooxygenase-2, 0.03 µM. Moreover, the Ratio IC50 in the data set listed under Canis lupus familiaris turned out to be 487.
Consider `CS(=O)(=O)c1ccc(-n2nc(C(F)(F)F)cc2-c2ccc(-c3cscn3)cc2)nc1`, for which the 50% inhibitory concentration (IC50) in data set [1] was more than 50 µM; on Cyclooxygenase-2, 0.16 µM. Besides, the Ratio IC50 in the data set filed under Canis lupus familiaris was more than 313.
The corresponding values for `CS(=O)(=O)c1ccc(-n2nc(C(F)F)cc2-c2ccc(-c3ccco3)c(Cl)c2)nc1` are 5.5 µM, 0.01 µM and 550.
In the same order, the values of `CS(=O)(=O)c1ccc(-n2nc(C(F)(F)F)cc2-c2ccc(-c3ccco3)c(C#N)c2)nc1` are 2 µM, 0.013 µM and 154.
In the same order, the values of `Cc1cc(-c2cc(C(F)(F)F)nn2-c2ccc(S(C)(=O)=O)cn2)ccc1-c1ncco1` are 11.1 µM, 0.065 µM and 171.
`CS(=O)(=O)c1ccc(-n2nc(C(F)(F)F)cc2-c2ccc(-c3nccs3)c(C#N)c2)nc1`: the IC50 in data set [1] turned out to be 23.4 µM; on Cyclooxygenase-2, 0.11 µM. In the data set filed under Canis lupus familiaris, the Ratio IC50 is 212.
The corresponding values for `CS(=O)(=O)c1ccc(-n2nc(C(F)(F)F)cc2-c2ccc(-c3ccco3)c(C(N)=O)c2)nc1` are 2 µM, 0.41 µM and 4.9.
The corresponding values for `Cc1cc(-c2cc(C(F)(F)F)nn2-c2ccc(S(C)(=O)=O)cn2)ccc1-c1ccco1` are 3.4 µM, 0.01 µM and 340.
In the same order, the values of `Cc1cc(-c2cc(C(F)(F)F)nn2-c2ccc(S(C)(=O)=O)cn2)ccc1-c1cscn1` are 15.5 µM, 0.09 µM and 172.
With `CS(=O)(=O)c1ccc(-n2nc(C(F)(F)F)cc2-c2ccc(-c3cncs3)cc2)nc1`, the values for the half-maximal inhibitory concentration (IC50) (in data set [1]; against Cyclooxygenase-2) were 2.7 µM and 0.18 µM, respectively. In addition, the Ratio IC50 in the data set listed under Canis lupus familiaris was 15.
The compound `COC(=O)c1cc(-c2cc(C(F)(F)F)nn2-c2ccc(S(C)(=O)=O)cn2)ccc1-c1ccco1` showed an IC50 against Cyclooxygenase-2 of more than 0.5 µM.
